Experimental data from different studies.
Each line is one published result; the experiments were not run side by side.
Target: Death-associated protein kinase 3 (DAPK3, Homo sapiens, UniProt O43293)

SMILES | read-out | technique | concentration | remaining binding [%]
C[C@@H](c1ccc(-n2cnc3c(N)ncnc32)cc1)N1CCc2nn(C)c(Cc3ccccc3)c2C1=O | binding | competition with immobilised ligand | 0.1 µM | 87
O=C(c1ccc(Nc2nccc(-c3cc4ccccc4s3)n2)cc1)N1CCC(N2CCCC2)CC1 | binding | competition with immobilised ligand | 1 µM | 11
C[C@@H]1CCN(c2nccc(-c3cnn4ncccc34)n2)C1 | binding | – | 1 µM | 69
O=C(Nc1c[nH]nc1C(=O)NC1CCNCC1)c1cc(F)cc(F)c1 | binding | competition with immobilised ligand | 1 µM | 100
Cc1cnn2ncc(-c3ccnc(N(C)C)n3)c2c1 | binding | – | 1 µM | 84
FC(F)(F)Oc1cccc(-c2cnc3ccc(-c4ccncc4)nn23)c1 | cell-free assay | competition with immobilised ligand | 5 µM | 67
CS(=O)(=O)N1CCCC(NC(=O)[C@H](CCC2CCCCC2)NC(=O)c2ccc(CNC(=O)c3cnc4ccccn34)cc2)C1 (stereo partly shown) | cell-free assay | competition with immobilised ligand | 0.1 µM | 90
c1cncc(-c2cccc(Nc3nccc(NC4CCCCC4)n3)c2)c1 | binding | competition with immobilised ligand | 10 µM | 85
CNC(=O)Nc1ccc2c(c1)[C@@]1(CC2)OC(=O)N(CC(=O)N(Cc2ccc(F)cc2)[C@@H](C)C(F)(F)F)C1=O | cell-free assay | competition with immobilised ligand | 1 µM | 100
O=C(c1ccc(Nc2ncc(Cl)c(-c3ccc(Cl)s3)n2)cc1)N1CCC(N2CCCC2)CC1 | binding | competition with immobilised ligand | 1 µM | 14
COc1ccnn2ncc(-c3ccnc(N(C)C)n3)c12 | binding | – | 1 µM | 72
C=CC(=O)N1CCC(C(=O)NCC(=O)N2CCN(c3nc(-c4cnc(N)nc4C(F)F)nc(N4CCOCC4)n3)CC2)CC1 | binding | competition with immobilised ligand | 1 µM | 89
CNC(=O)Nc1ccc2c(c1)CC[C@@]21OC(=O)N(CC(=O)N(Cc2ccc(F)cc2)[C@@H](C)C(F)(F)F)C1=O | cell-free assay | competition with immobilised ligand | 1 µM | 86
CC1CCCN1c1nccc(-c2cnn3ncccc23)n1 (stereo not shown) | binding | – | 1 µM | 89
CS(=O)(=O)c1cc(C2(NC(=O)c3cncc4c3cnn4-c3ccc(F)cc3)CC2)ccn1 | cell-free assay | competition with immobilised ligand | 1 µM | 98
COc1cnc(Nc2cccc(S(N)(=O)=O)c2)nc1N1CCN(c2ccccc2)CC1 | binding | competition with immobilised ligand | 1 µM | 76
COc1ccc2cc(OCC3(C(=O)O)CN(C(=O)c4ccc(F)cc4)C3)ccc2c1 | cell-free assay | competition with immobilised ligand | 1 µM | 100
CN(c1nccc(-c2cnn3ncccc23)n1)C1CC1 | binding | – | 1 µM | 70
Cn1cc(Cl)c2c(Oc3c(F)cc(Nc4cc(Cl)nc(N)n4)cc3F)ccnc21 | cell-free assay | competition with immobilised ligand | 0.1 µM | 100
N[C@H]1CCN(c2nccc(-c3cnn4ncccc34)n2)C1 | binding | – | 1 µM | 100
Cc1cnc(Nc2ccc(C(=O)N3CCC(N4CCCC4)CC3)cc2)nc1-c1cc2ccccc2s1 | binding | competition with immobilised ligand | 1 µM | 3.4
CCCCN(CCCC)C(=O)CN1C[C@@H](c2cc(OC)c3c(c2)OCO3)[C@H](C(=O)O)[C@H]1CC(C)(C)CCC | cell-free assay | competition with immobilised ligand | 1 µM | 100
